Active and inactive are the calls of the source. The rule behind the calls is not given here.

Holding throughout (assay type): cell-based
Test [1] concerns the target T1, Retinoic acid receptor RXR-alpha (Homo sapiens, UniProt P19793).
T1 sequence (P19793 whole entry): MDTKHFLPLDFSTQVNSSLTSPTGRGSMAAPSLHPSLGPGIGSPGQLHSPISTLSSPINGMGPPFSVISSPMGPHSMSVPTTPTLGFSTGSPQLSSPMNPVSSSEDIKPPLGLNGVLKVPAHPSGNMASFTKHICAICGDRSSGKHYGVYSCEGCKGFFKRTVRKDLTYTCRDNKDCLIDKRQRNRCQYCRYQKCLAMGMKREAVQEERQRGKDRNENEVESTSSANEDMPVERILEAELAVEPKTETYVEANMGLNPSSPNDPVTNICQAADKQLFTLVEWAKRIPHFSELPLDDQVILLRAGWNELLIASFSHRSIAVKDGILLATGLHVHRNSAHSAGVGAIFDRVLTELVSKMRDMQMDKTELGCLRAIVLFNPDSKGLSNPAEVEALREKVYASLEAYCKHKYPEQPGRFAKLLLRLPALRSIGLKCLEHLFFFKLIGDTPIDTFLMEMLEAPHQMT
The test can be described thus: Agonist activity at Gal4-LBD fused RXRalpha (unknown origin) expressed in HEK293T cells after 14 to 16 hrs by dual-Glo luciferase assay. A digest of the protocol: (§1)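 Gal4-hybrid RXRα/β/γ reporter gene assays in HEK293T cells. Fold activation is the maximal fold activation versus 0.1% DMSO.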

In test [2] the target is T2, Retinoic acid receptor RXR-beta (Homo sapiens, UniProt P28702).
T2 sequence (P28702 whole entry): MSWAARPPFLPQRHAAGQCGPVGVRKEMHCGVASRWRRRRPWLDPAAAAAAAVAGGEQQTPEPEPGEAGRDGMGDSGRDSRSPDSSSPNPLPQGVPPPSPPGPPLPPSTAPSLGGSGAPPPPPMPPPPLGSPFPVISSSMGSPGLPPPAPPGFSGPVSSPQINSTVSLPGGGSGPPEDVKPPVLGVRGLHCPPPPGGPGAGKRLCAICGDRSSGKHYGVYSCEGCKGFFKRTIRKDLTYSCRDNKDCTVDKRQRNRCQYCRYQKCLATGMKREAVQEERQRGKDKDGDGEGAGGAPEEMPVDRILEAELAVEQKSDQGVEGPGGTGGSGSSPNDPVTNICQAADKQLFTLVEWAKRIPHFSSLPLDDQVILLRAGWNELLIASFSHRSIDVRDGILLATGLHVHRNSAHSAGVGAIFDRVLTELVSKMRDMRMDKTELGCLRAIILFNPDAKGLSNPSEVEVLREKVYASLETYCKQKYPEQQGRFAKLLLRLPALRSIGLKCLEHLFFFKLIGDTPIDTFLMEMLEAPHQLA
The experiment in a line: Agonist activity at Gal4-LBD fused RXRbeta (unknown origin) expressed in HEK293T cells after 14 to 16 hrs by dual-Glo luciferase assay. In a few lines: as §1

Test [3] has as its target T3, Retinoic acid receptor beta (Homo sapiens) (UniProt P10826).
T3 sequence (whole entry): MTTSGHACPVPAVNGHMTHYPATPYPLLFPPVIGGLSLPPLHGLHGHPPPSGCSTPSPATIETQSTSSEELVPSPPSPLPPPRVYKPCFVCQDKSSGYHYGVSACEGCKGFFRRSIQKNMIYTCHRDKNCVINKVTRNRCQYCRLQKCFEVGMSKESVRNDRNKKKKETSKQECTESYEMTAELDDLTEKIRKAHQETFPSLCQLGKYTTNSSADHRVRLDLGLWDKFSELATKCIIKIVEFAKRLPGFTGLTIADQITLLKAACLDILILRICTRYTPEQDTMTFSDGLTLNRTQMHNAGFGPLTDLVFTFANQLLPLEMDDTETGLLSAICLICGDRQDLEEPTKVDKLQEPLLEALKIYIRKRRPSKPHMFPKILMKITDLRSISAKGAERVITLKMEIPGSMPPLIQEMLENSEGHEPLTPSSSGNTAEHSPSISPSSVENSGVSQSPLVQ
The experiment in a line: Agonist activity at Gal4-LBD fused RARbeta (unknown origin) expressed in HEK293T cells at 10 uM after 14 to 16 hrs by dual-Glo luciferase assay. In a few lines:
(§2)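 Gal4-hybrid reporter gene selectivity panel of related nuclear receptors (PPARα/β/γ, RARα/β/γ) in HEK293T cells. Activity is read as mean fold activation versus 0.1% DMSO vehicle, n ≥ 2.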

Test [4] has as its target T4, Peroxisome proliferator-activated receptor alpha (Homo sapiens) (UniProt Q07869).
T4 sequence (whole entry): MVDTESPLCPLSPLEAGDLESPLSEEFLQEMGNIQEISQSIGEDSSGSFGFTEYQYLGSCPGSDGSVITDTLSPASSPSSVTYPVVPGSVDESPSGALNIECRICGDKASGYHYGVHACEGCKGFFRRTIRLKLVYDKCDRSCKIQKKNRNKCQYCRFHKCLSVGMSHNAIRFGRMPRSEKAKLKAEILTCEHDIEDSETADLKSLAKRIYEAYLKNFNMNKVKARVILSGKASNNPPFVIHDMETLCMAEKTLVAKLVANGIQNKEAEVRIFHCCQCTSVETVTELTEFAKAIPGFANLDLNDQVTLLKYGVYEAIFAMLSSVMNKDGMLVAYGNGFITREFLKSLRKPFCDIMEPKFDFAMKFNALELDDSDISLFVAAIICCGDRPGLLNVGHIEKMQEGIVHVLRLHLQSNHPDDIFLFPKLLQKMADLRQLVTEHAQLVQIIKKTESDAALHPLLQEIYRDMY
The experiment in a line: Agonist activity at Gal4-LBD fused PPARalpha (unknown origin) expressed in HEK293T cells at 10 uM after 14 to 16 hrs by dual-Glo luciferase assay. In a few lines: as §2

In test [5] the target is T5, Peroxisome proliferator-activated receptor gamma (Homo sapiens) (UniProt P37231).
T5 sequence (whole entry): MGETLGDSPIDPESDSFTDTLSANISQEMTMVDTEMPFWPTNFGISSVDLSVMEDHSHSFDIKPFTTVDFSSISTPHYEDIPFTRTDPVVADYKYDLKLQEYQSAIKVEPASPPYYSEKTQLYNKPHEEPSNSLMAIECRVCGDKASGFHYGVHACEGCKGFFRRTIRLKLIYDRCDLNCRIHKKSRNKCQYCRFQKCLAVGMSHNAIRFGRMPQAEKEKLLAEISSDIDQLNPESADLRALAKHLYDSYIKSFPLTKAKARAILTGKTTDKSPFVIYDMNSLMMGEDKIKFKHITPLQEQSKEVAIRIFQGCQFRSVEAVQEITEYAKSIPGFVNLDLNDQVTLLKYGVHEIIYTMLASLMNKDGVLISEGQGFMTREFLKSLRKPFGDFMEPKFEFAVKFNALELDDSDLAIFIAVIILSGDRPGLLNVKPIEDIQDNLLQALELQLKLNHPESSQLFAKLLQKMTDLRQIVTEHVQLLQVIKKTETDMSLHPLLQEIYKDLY
The test can be described thus: Agonist activity at Gal4-LBD fused PPARgamma (unknown origin) expressed in HEK293T cells at 10 uM after 14 to 16 hrs by dual-Glo luciferase assay. In a few lines: as §2

Take `Cc1cc(-c2ccc(C(=O)O)cc2)cc(C(C)(C)C)c1`: the EC50 in test [1] stood at 8 µM; in test [2] it was 12 µM.
As to `Cc1cc(-c2cc(C(C)(C)C)cc(C(C)(C)C)c2)ccc1C(=O)O`, the concentration giving a half-maximal response (EC50) in test [2] turned out to be 6.6 µM. The outcome in test [3], in test [4] and in test [5] was Active.
Regarding `Cc1cc(-c2cc(C(F)(F)F)cc(C(F)(F)F)c2)ccc1CC(=O)O`, the EC50 in test [1] is 0.21 µM; in test [2], 0.29 µM. Besides, the outcome in test [3], in test [4] and in test [5] was Active.

Usually EC50 stands for the concentration needed to bring the measured effect to its halfway point. Low values mean greater potency, high ones weaker potency.
